Experimental data of several laboratories.
Lines come from different studies, so protocols differ.
Matrix: plasma

Compound | host | route | dose | notes | Tmax
COc1cc(-c2cc(C(C)=O)n3ccccc23)c(OC)cc1Cn1ccnc1 | male Sprague-Dawley rat | intravenous | 5 mg/kg | – | 0.96 min
CC[C@@H]([C@H](C)O)n1ncn(-c2ccc(N3CCN(c4ccc(OC[C@@H]5CO[C@@](Cn6cncn6)(c6ccc(F)cc6F)C5)cc4)CC3)cc2)c1=O | Sprague-Dawley rat | oral | 40 mg/kg | – | 183 min
CCN(CC)Cc1ccc2cc(COC(=O)Nc3ccc(C(=O)NO)cc3)ccc2c1 | male Sprague-Dawley rat | oral | 10 mg/kg | – | ~103 min
C[C@H]1[C@@H](O)O[C@@H]2O[C@@]3(C)CC[C@H]4[C@H](C)CC[C@@H]1[C@@]24OO3 | male Sprague-Dawley rat | oral | 10 mg/kg | – | 45 min
COc1ccc(N(Cc2csc(-c3ccccc3)n2)C(=O)CCCCCC(=O)NO)cc1 | female Sprague-Dawley rat | oral | 30 mg/kg | – | 60 min
C[C@H]1Oc2cc(cnc2N)-c2c(nn(C)c2C#N)CN(C)C(=O)c2ccc(F)cc21 | male Sprague-Dawley rat | oral | 10 mg/kg | single dose | 81.6 min
O=C1CCC(N2Cc3cc(C4CCN(Cc5ccccc5)CC4)ccc3C2=O)C(=O)N1 (centres unmarked) | male Sprague-Dawley rat | intravenous | 1 mg/kg | – | 8.4 min
CONC(=O)c1cccc2c1cc(C)n2-c1nc2c(c(NCc3ccccc3)n1)CCCN2 | male Sprague-Dawley rat | oral | 10 mg/kg | single dose | 15 min
C[C@@]12C[C@@]3(O)O[C@@H](O1)[C@]1(COC(=O)c4ccccc4)[C@H]3C[C@@]12O[C@@H]1O[C@H](CO)[C@@H](O)[C@H](O)[C@H]1O | male Sprague-Dawley rat | oral | 80 mg/kg | – | 30.4 min
CCCCC(=O)Nc1ccc(-c2ccc3ncn(CCC)c(=O)c3c2)cn1 | male rat | oral | 10 mg/kg | – | 15 min
C1=C/COCc2cc(ccc2OCCN2CCCC2)Nc2nccc(n2)-c2cccc(c2)COC/1 | male Sprague-Dawley rat | oral | 36 mg/kg | – | 520 min
